# Assay results reported in ChEMBL document CHEMBL1124055, “Analogues of [(triethylsilyl)ethynyl]estradiol as potential antifertility agents” (1988).
# Legend:
# Type in all cases: functional
# Rattus norvegicus [1] = species: Rattus norvegicus; assay: Oral estrogenic potency (E) relative to ethynylestradiol (EE) in rats
# Summary of the method: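 Rats given compound orally by gavage once daily for 3 consecutive days; vehicle-only control; 10 animals/group. Autopsy 24 h after last dose; uteri excised, cleaned, blotted and weighed to nearest 0.2 mg. Regression lines for standard (ethynylestradiol) and test compound constructed and compared to derive relative potency.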
# Rattus norvegicus [2] = species: Rattus norvegicus; assay: Oral antifertility potency (A) relative to ethynylestradiol (EE) in rats
# Summary of the method: (§1)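 Mated cycling adult female rats (cohabited with males on proestrus night; sperm in vaginal washings) dosed orally by gavage in sesame oil once daily for 7 consecutive days; vehicle control; 10 rats/group. Killed about day 8; uteri examined for presence and condition of conceptuses. Potency from comparison with regression line of standard ethynylestradiol.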
# Rattus norvegicus [3] = species: Rattus norvegicus; assay: Oral antifertility potency (A) relative to ethynylestradiol (EE) in rats.; summary of the method: as §1
SMILES,Potency (Rattus norvegicus [1]),Potency (Rattus norvegicus [2]),Potency (Rattus norvegicus [3])
C#C[C@]1(O)CCC2C3C=Cc4cc(O)ccc4C3CCC21C (stereo partly drawn),2%,20%,–
C#C[C@]1(O)CCC2c3ccc4cc(O)ccc4c3CCC21C (stereo partly drawn),0.6%,10%,–
CC[Si](C#C[C@]1(O)CCC2=C3C=Cc4cc(O)ccc4C3CCC21C)(CC)CC (stereo partly drawn),1%,66%,–
C#C[C@]1(O)CC[C@H]2[C@@H]3CCc4cc(O)ccc4[C@H]3[C@@H](O)C[C@@]21C,0.8%,200%,–
C#C[C@]1(O)CC[C@H]2[C@@H]3CCc4ccccc4[C@H]3CC[C@@]21C,31%,33%,–
C#C[C@]1(O)CC[C@H]2[C@@H]3[C@H](O)Cc4cc(O)ccc4[C@H]3CC[C@@]21C,0.1%,66%,–
C#C[C@]1(O)CC[C@H]2[C@@H]3CCc4cc(O)c(CN(CCC)CCC)cc4[C@H]3CC[C@@]21C,1.3%,–,>2 mg/kg/day
CC[Si](C#C[C@]1(O)CC[C@H]2[C@@H]3C[C@H](O)c4cc(O)ccc4[C@H]3CC[C@@]21C)(CC)CC,38%,300%,–
C#C[C@]1(O)CC[C@H]2[C@@H]3CCc4cc(O)c(OC)cc4[C@H]3CC[C@@]21C,0.3%,–,>2 mg/kg/day
CCCN(CCC)Cc1cc2c(cc1O)CC[C@@H]1[C@@H]2CC[C@@]2(C)[C@H]1CC[C@@]2(O)C#C[Si](CC)(CC)CC,0.3%,–,>1 mg/kg/day
CC[Si](C#C[C@]1(O)CC[C@H]2[C@@H]3CCc4ccccc4[C@H]3CC[C@@]21C)(CC)CC,13%,100%,–
CC[Si](C#C[C@]1(O)C(C)C[C@H]2[C@@H]3CCc4cc(O)ccc4[C@H]3CC[C@@]21C)(CC)CC (stereo partly drawn),0.2%,–,>0.8 mg/kg/day
CC[Si](C#C[C@]1(O)CC[C@H]2[C@@H]3CCc4cc(OC)ccc4[C@H]3CC[C@@]21C)(CC)CC,1.8%,–,>2 mg/kg/day
C=CCc1c(O)ccc2c1CC[C@@H]1[C@@H]2CC[C@@]2(C)[C@H]1CC[C@@]2(O)C#C[Si](CC)(CC)CC,0%,–,>3 mg/kg/day
CC[Si](C#C[C@]1(O)CC[C@H]2[C@@H]3[C@H](O)Cc4cc(O)ccc4[C@H]3CC[C@@]21C)(CC)CC,0.3%,20%,–
C#C[C@]1(O)CC[C@H]2[C@@H]3C[C@@H](C)c4cc(O)ccc4[C@H]3CC[C@@]21C,1.8%,–,>0.5 mg/kg/day
C#C[C@]1(O)CC[C@H]2[C@@H]3[C@H](O)[C@H](O)c4cc(O)ccc4[C@H]3CC[C@@]21C,0.3%,–,>0.5 mg/kg/day

SMILES,Potency (Rattus norvegicus [1]),Potency (Rattus norvegicus [2]),Potency (Rattus norvegicus [3])
C#C[C@]1(O)CC[C@H]2[C@@H]3CCc4cc(O)c(C)cc4[C@H]3CC[C@@]21C,5.5%,40%,–
C#C[C@]1(O)CC[C@H]2[C@@H]3C[C@H](O)c4cc(O)ccc4[C@H]3CC[C@@]21C,16%,–,>0.2 mg/kg/day
CC[Si](C#C[C@]1(O)CC[C@H]2[C@@H]3[C@H](O)[C@H](O)c4cc(O)ccc4[C@H]3CC[C@@]21C)(CC)CC,0.6%,–,>0.5 mg/kg/day
CC[Si](C#C[C@]1(O)CC[C@H]2[C@@H]3CCc4cc(O)ccc4[C@H]3[C@@H](O)C[C@@]21C)(CC)CC,14.4%,64%,–
C#C[C@]1(O)CC(OC)[C@H]2[C@@H]3CCc4cc(OC)ccc4[C@H]3CC[C@@]21C (stereo partly drawn),0.8%,10%,–
CC[Si](C#C[C@]1(O)CC[C@H]2[C@@H]3C[C@@H](O)c4cc(O)ccc4[C@H]3CC[C@@]21C)(CC)CC,16%,40%,–
CC[Si](C#C[C@]1(O)CC[C@H]2[C@@H]3C[C@@H](C)c4cc(O)ccc4[C@H]3CC[C@@]21C)(CC)CC,0.2%,7.5%,–
C#C[C@]1(O)C(C)C[C@H]2[C@@H]3CCc4cc(O)ccc4[C@H]3CC[C@@]21C (stereo partly drawn),0.5%,–,>2 mg/kg/day
CC[Si](C#C[C@]1(O)CC[C@H]2[C@@H]3CCc4cc(O)c(OC)cc4[C@H]3CC[C@@]21C)(CC)CC,0.06%,–,>2.8 mg/kg/day
CC[Si](C#C[C@]1(O)CC[C@H]2[C@@H]3CCc4cc(O)ccc4[C@H]3CC[C@@]21C)(CC)CC,37%,600%,–
C#C[C@]1(O)CC[C@H]2[C@@H]3CCc4c(ccc(O)c4CC=C)[C@H]3CC[C@@]21C,0.1%,–,>2 mg/kg/day
CC[Si](C#C[C@]1(O)CC(OC)[C@H]2[C@@H]3CCc4cc(OC)ccc4[C@H]3CC[C@@]21C)(CC)CC (stereo partly drawn),3%,–,>0.2 mg/kg/day
CC[Si](C#C[C@]1(O)CC[C@H]2[C@@H]3CCc4cc(O)c(C)cc4[C@H]3CC[C@@]21C)(CC)CC,2.2%,40%,–
CC[Si](C#C[C@]1(O)CCC2C3C=Cc4cc(O)ccc4C3CCC21C)(CC)CC (stereo partly drawn),2%,200%,–
CC[Si](C#C[C@]1(O)CCCC2C3CCc4cc(O)ccc4C3CCC21C)(CC)CC (stereo partly drawn),0.1%,–,>2 mg/kg/day
C#C[C@]1(O)CC[C@H]2[C@@H]3CCc4cc(O)ccc4[C@H]3CC[C@@]21C [ETHINYL ESTRADIOL],100%,100%,–
C#C[C@]1(O)CC[C@H]2[C@@H]3CCc4cc(OC)ccc4[C@H]3CC[C@@]21C [MESTRANOL],0.3%,–,>2 mg/kg/day
